Assay outcomes: PubChem BioAssay, several laboratories
The full list was thinned out, with hits kept by preference.
UPR XBP1 act: activators of adaptive arm of unfolded protein response (XBP1); activation, % at 20 µM; CHO-XBP1 luciferase reporter, IRE1-XBP1 UPR activation, luminescence; percent of tunicamycin response, DMSO as zero; AID 463104; 330,000 compounds, 0.33% hits;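 active = versus positive control, 20 µM dose yields 30% or more activation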
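Material: CHO cell line with stable XBP1 luciferase reporter; buffer or medium: F12 medium containing 10% fetal bovine serum; compound: single point, 20 µM final compound, 1% DMSO; incubation: 6 h treatment, 37 °C; measured by: glow luminescence from Steady-Glo reagent; evaluation: activation, % of tunicamycin; control set: tunicamycin high, DMSO low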
Dynein transport: blocks dynein driven cargo transport along microtubules. 220,000 compounds, 0.47% hits. z-score, hits read low. AID 1381. 3617.4 mouse cells, GR-EGFP nuclear translocation imaging; test concentration mostly 20 µM; stimulated with dexamethasone, 1 µM; active compounds read low;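 active = plate z-score of nuclear minus cytoplasmic receptor signal below a set negative limit, without overly bright fluorescence or cell loss, cut at about -3.5 in these data, passing the limit was not always enough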;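 note: z-score of nuclear minus cytoplasmic ring GR-EGFP intensity difference per well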
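Buffer or medium – tet-free medium with charcoal-stripped serum · Signal – automated 10x imaging of fixed Hoechst-stained cells · Also added – dexamethasone agonist, 1.0 µM final, for 30 min · Incubation – induction 48 h, compound 1 h, agonist 30 min · Read-out – GR-EGFP nuclear translocation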
CHOP inhibitor: inhibitors of CHOP induction in ER stress response. CHO-K1 CHOP-promoter luciferase, tunicamycin-induced, 15-18 h. inhibition, % at 10 µM. 220,000 compounds, 3.8% hits. AID 2732;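 active = compounds that reduced the stress-induced luciferase reporter signal by more than about 70% of percent inhibition, limit read from the data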
L major viab: inhibitors of Leishmania major promastigote growth | Leishmania major promastigotes, resazurin fluorescence viability | 200,000 compounds, 9% hits | AID 1063 | inhibition, % at 10 µM; in the data active = inhibition above about 50%;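 note: promastigotes grown with compound for 44 hours at 28 °C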
UPR CHOP act: apoptotic UPR (CHOP) activation. CHO-CHOP luciferase reporter, luminescence; percent of tunicamycin response over DMSO baseline. activation, % at 10 µM. 330,000 compounds, 0.34% hits;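 active = at 10 µM dose, activation of 40% or more, normalized to positive control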
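measured by = luciferase luminescence | assay system = CHO-CHOP cells, stable luciferase reporter of PERK-eIF2a-CHOP signalling | amount = 500 reporter cells seeded per well | timing = 6 h compound exposure at 37 °C after overnight seeding | controls = positive tunicamycin 10 µg/mL, negative DMSO alone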
T cruzi repl: T. cruzi replication inhibition | T. cruzi beta-gal in NIH3T3, luminescence, 90 h | inhibition, % (concentration not given with the values) | 300,000 compounds, 1.4% hits | AID 1885;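 active = mean inhibition across valid replicates above about 55%, limit read from the data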;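 note: signal also drops with host cell toxicity which is not excluded here; higher percent means less beta-gal luminescence so fewer parasites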
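Material: NIH/3T3 host cells with β-galactosidase reporter T. cruzi; Input: 5,000 host fibroblasts per well; Medium: DMEM, 2% fetal bovine serum; Compound: 50 nL DMSO compound solution per well; Schedule: 3 h host attachment, then at least 90 h co-culture; Detection: luminescent β-galactosidase signal after 60 min lysis.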
CHOP inh conf: confirmation of CHOP induction inhibitors. shares compounds with CHOP inhibitor. CHO-CHOP promoter luciferase reporter, tunicamycin-induced, luminescence. inhibition, % at 10 µM. 2,100 compounds, 45% hits. AID 504437;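 active = mean of three repeat readings of reporter signal inhibition above a set limit, cut at about 70% in these data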
A number is an active result; 0 = inactive; - = no result given; ! = not confirmed by another sample.

SMILES	UPR XBP1 act	Dynein transport	CHOP inhibitor	L major viab	UPR CHOP act	T cruzi repl	CHOP inh conf
CC[C@]12c3[nH]c4ccc(Cl)cc4c3CCN1C(=O)[C@@H](CC(=O)NC/C=C(\C)CCC=C(C)C)C[C@@H]2C(=O)N1CCN(C(=O)C2CC2)CC1	0	-	-	-	0	-	-
Cc1ccc(NC(=O)COc2ncnc3c(Cl)cc(Cl)cc23)cc1[N+](=O)[O-]	0	0	104	0	0	0	0
Cc1cc(C)n(CCCNC(=O)C(C)(C)Oc2ccc(Cl)cc2)n1	0	-	-	-	0	-	-
N#CC1=C(N)Oc2n[nH]c(-c3cccs3)c2C1C1CCCCC1 (stereo unspecified)	0	0	104	0	0	0	0
CCOc1ccc(-c2nnc(SCC(=O)N3CCNC3=O)o2)cc1	0	-	-	-	0	-	-
COc1ccccc1CNC(=O)c1c(N)n(CCCN2CCOCC2)c2nc3ccccc3nc12	-	0	96	51	-	0	0
CC(C)C(C(=O)Nc1ccc2c(c1)OCCOCCOCCOCCO2)N1C(=O)c2ccccc2C1=O (stereo unspecified)	0	0	0	0	0	0	-
Cc1ccc(-c2csc(NC(=O)CSc3nnc4c(n3)[nH]c3ccccc34)n2)cc1	-	0	101.1	0	-	-	0
O=C(CSc1nc2ncc(Cl)cc2[nH]1)N1CCC(Cc2ccccc2)CC1	0	-	-	-	0	-	-
CC(C)(C)c1ccc(C(=O)NCC(=O)OCC(=O)N2CCCC2)cc1	0	-	-	-	0	-	-
Cc1ccc(-c2n[nH]c(=S)n2/N=C/c2c(C)nn(-c3ccccc3)c2C)cc1	0	0	109	0	0	0	0
COc1ccc(CCNC(=O)CNS(=O)(=O)c2ccc(F)c(Cl)c2)cc1OC	0	-	-	-	0	0	-
Cc1oc2c(C)c(O)ccc2c(=O)c1-c1cnn(-c2ccccc2)c1	0	0	104	0	0	0	0
C=CCn1c(-c2ccccc2)cc(SC)c(C#N)c1=O	0	0	0	0	0	0	-
Cc1ccc(-c2nc(C(Cl)Cl)c3ccccc3n2)cc1	0	0	103	-	0	0	100
Cc1cc(C)c(S(=O)(=O)c2ccccc2)c(OC(=O)c2cc(F)c(F)cc2Cl)n1	0	0	107.5	0	0	0	138.6
Cc1cccc(-c2nnc(SCC(=O)N3CCOCC3)o2)c1	0	-	-	-	0	0	-
COc1ccc(-c2[nH]ncc2CN2CCCC(C(=O)c3cccc(OC)c3)C2)cc1 (stereo unspecified)	0	0	0	0	0	0	-
CCOc1cc(S(=O)(=O)Nc2cc(C)cc(C)c2)ccc1Cl	0	0	106	96	0	0	117
O=C1NCN(c2ccccc2)C12CCN(CCCC(c1ccc(F)cc1)c1ccc(F)cc1)CC2	0	0	106!	101	0	0	123
COc1cccc(C(=S)N2CCOCC2)c1OS(=O)(=O)c1ccc(Cl)cc1	0	-	-	-	0	0	-
CCc1cc(-c2n[nH]c(C)c2Oc2ccc(C(C)C)cc2)c(O)cc1O	0	0	113	0	0	0	114
CC(C)(C)c1cc(NC(=O)Nc2ccc(Cl)cc2Cl)no1	0	0	96	-	0	0	0
COC(=O)c1sc(-c2ccc(C(C)(C)C)cc2)cc1NC(=O)c1ccccc1C(=O)O	0	0	106	-	0	0	116
O=C(Nc1cccc(F)c1)N(Cc1ccc(Cl)cc1)CC(O)C(F)(F)F (stereo unspecified)	0	0	109	101	0	0	104
O=C(CNc1cccc2ccccc12)N/N=C/C(Br)=C/c1ccccc1	0	0	106	0	0	0	0
Cn1ncc2c(O/N=C(\N)c3ccc(C(C)(C)C)cc3)ncnc21	0	0	99	-	0	64	85
O=C(O)COc1ccc2oc3ccccc3c2c1	0	0	0	0	0	0	-
